What was measured:
[1] = test system: Leishmania donovani; test: Antileishmanial activity against Leishmania donovani WR378 infected in golden Syrian hamster assessed as reduction in bone marrow parasitemia at 30 mg/kg/day, po administered for five days; format: functional; details: 120 h
How it was run: (§1)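 11-day golden hamster VL model adapted from an 8-day method, using L. donovani WR378 metacyclic promastigotes. Dosing was oral, once daily for 5 days. Animals were euthanized on day 11 post-infection. Liver, spleen and femoral bone marrow (flushed with Schneider's medium) were harvested.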

[2] = test system: Leishmania donovani; test: Antileishmanial activity against Leishmania donovani WR378 infected in golden Syrian hamster assessed as reduction in liver parasitemia at 30 mg/kg/day, po administered for five days; format: functional; details: 120 h; how it was run: as §1
[3] = test system: Leishmania donovani; test: Antileishmanial activity against Leishmania donovani WR378 infected in golden Syrian hamster assessed as reduction in spleen parasitemia at 30 mg/kg/day, po administered for five days; format: functional; details: 120 h; how it was run: as §1
[4] = test system: Leishmania donovani; test: Antileishmanial activity against Leishmania donovani axenic amastigotes; format: functional, organism-based
[5] = test system: Leishmania major; test: Antileishmanial activity against intracellular Leishmania major amastigotes; format: functional, organism-based
[6] = test system: Leishmania donovani; test: Antileishmanial activity against intracellular Leishmania donovani LV82 amastigotes infected in CD-1 mouse peritoneal macrophage; format: functional, organism-based
How it was run: (§2)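 CD-1 mouse peritoneal macrophages, 5 × 10^4 cells/well in RPMI 1640 + 10% heat-inactivated FBS, adhered overnight. Infected overnight with stationary-phase LV82 promastigotes (5:1 parasite:macrophage), 37°C, 5% CO2. Medium then replaced with compound or vehicle for 72 h at 37°C. Methanol-fixed, Giemsa-stained; % infected macrophages counted at ×1,000. IC50 by four-parameter logistic nonlinear regression.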

[7] = test system: Leishmania donovani; test: Antileishmanial activity against intracellular Leishmania donovani LV82 amastigotes; format: functional, organism-based; how it was run: as §2
[8] = test system: Leishmania amazonensis; test: Antileishmanial activity against intracellular Leishmania amazonensis amastigotes; format: functional, organism-based
[9] = Induction of mutagenicity in Salmonella serovar Typhimurium TA 98 assessed as number of revertant colonies at 5 ug by Ames assay; format: toxicity, Salmonella enterica subsp. enterica serovar Typhimurium; details: in vivo
How it was run: (§3)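 Ames plate incorporation with S. Typhimurium TA98 and TA100, with or without Aroclor 1254-induced rat liver S9 (10% vol/vol). Compound was dissolved in sterile water and serially diluted to 1–500 μg/plate. Positive controls were 2-nitrofluorene and sodium azide without S9, and 2-aminoanthracene with S9; sterile water and DMSO served as vehicles. Revertant colonies and background lawn were scored. A mutagen was defined as a mean revertant count at least 2-fold over solvent control. Single experiment.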

[10] = Induction of mutagenicity in Salmonella serovar Typhimurium TA 100 assessed as number of revertant colonies at 2 ug by Ames assay in presence of Aroclor 1254-induced rat liver S9 metabolic activation system; format: toxicity, subcellular, Salmonella enterica subsp. enterica serovar Typhimurium; how it was run: as §3
[11] = Induction of mutagenicity in Salmonella serovar Typhimurium TA 98 assessed as number of revertant colonies at 2 ug by Ames assay in presence of Aroclor 1254-induced rat liver S9 metabolic activation system; format: toxicity, subcellular, Salmonella enterica subsp. enterica serovar Typhimurium; how it was run: as §3
[12] = Induction of mutagenicity in Salmonella serovar Typhimurium TA 100 assessed as number of revertant colonies at 5 ug by Ames assay; format: toxicity, Salmonella enterica subsp. enterica serovar Typhimurium; details: in vivo
How it was run: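 Plate incorporation method with TA100, with and without Aroclor 1254-induced rat liver S9 (10% vol/vol). Compound dissolved in sterile water, serially diluted; plates scored for revertant count and background lawn versus controls. Mutagen if mean revertants at least 2-fold over mean solvent control. Positive controls: 2-nitrofluorene and sodium azide without S9, 2-aminoanthracene with S9; water and DMSO vehicles.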

| Structure (SMILES) | IC50 [4] [µM] | IC50 [5] [µM] | IC50 [6] [µM] | IC50 [7] [µM] | IC50 [8] [µM] | other results |
| --- | --- | --- | --- | --- | --- | --- |
| CCCCCCCCCCCCCCCCOP(=O)([O-])OCC[N+](C)(C)C [MILTEFOSINE] | 8.5 | 25 | 24 | 2.7 |  | inhibition in vivo at 30 mg/kg/day [1]: 91%; inhibition in vivo at 30 mg/kg/day [2]: 88%; inhibition in vivo at 30 mg/kg/day [3]: 79% |
| NC[C@@H]1O[C@H](O[C@H]2[C@@H](O)[C@H](O[C@@H]3[C@@H](O)[C@H](N)C[C@H](N)[C@H]3O[C@H]3O[C@H](CO)[C@@H](O)[C@H](O)[C@H]3N)O[C@@H]2CO)[C@H](N)[C@@H](O)[C@@H]1O [PAROMOMYCIN] | > 50 | 25 | > 100 | > 50 | 19 |  |
| O=[N+]([O-])c1ccc2c(c1)Cc1ccccc1-2 [2-NITROFLUORENE] |  |  |  |  |  | Activity [9]: 1573 |
| N=C(N)c1ccc(OCCCCCOc2ccc(C(=N)N)cc2)cc1 [PENTAMIDINE] |  |  | 14 | > 50 | 0.83 |  |
| Nc1ccc2cc3ccccc3cc2c1 [2-AMINOANTHRACENE] |  |  |  |  |  | Activity [10]: 2563; Activity [11]: 2744 |
| C[C@@H]1[C@H](O)[C@@H](C)/C=C/C=C/C=C/C=C/C=C/C=C/C=C/[C@H](O[C@@H]2O[C@H](C)[C@@H](O)[C@H](N)[C@@H]2O)C[C@@H]2O[C@](O)(C[C@@H](O)C[C@@H](O)[C@H](O)CC[C@@H](O)C[C@@H](O)CC(=O)O[C@H]1C)C[C@H](O)[C@H]2C(=O)O [AMPHOTERICIN B] | 0.098 | 0.21 | 8.2 | 0.066 | 0.14 |  |
| [N-]=[N+]=[N-].[Na+] [SODIUM AZIDE] |  |  |  |  |  | Activity [12]: 1882 |
